Assay results gathered from unrelated publications.
In brackets after ≈: the same amount, converted by molar mass.

| Structure (SMILES) | target or system | test | system | conditions | quantity | value |
| --- | --- | --- | --- | --- | --- | --- |
| O=C(C=Cc1ccccc1)Nc1ccc(Oc2nnc(-c3ccc(Cl)cc3)c3ccccc23)cc1 | HepG2 | cell growth or viability, MTT | – | 10 µM | cell death | 97.4% |
| CNc1ncc2c(/C=C/C(=O)N3CCC(OC)CC3)nn(CCC(C)C)c2n1 | OE33 | cell growth or viability, resazurin | – | 5 days | EC50 | 19.7 µM |
| O=C(Nc1ccc(Oc2nnc(-c3ccc(Cl)cc3)c3ccccc23)cc1)c1ccccc1 | HepG2 | cell growth or viability, MTT | – | 0.625 µM | cell death | 87.9% |
| CN(C)c1cc(NC(=O)CCc2ccccc2)c(O)c2c1C[C@H]1C[C@H]3[C@H](N(C)C)C(O)=C(C(N)=O)C(=O)[C@@]3(O)C(O)=C1C2=O | Mycobacterium tuberculosis | microbial growth, broth dilution | H37RV | 7 days, pH 7.4 | MIC | 12.5 µg/mL (≈ 20.7 µM) |
| CNc1ncc2c(/C=C/C(=O)N3CCC(OC)CC3)nn(C(C)C)c2n1 | OE33 | cell growth or viability, resazurin | – | 5 days | EC50 | 13.1 µM |
| CN(C)c1ccc(O)c2c1C[C@H]1C[C@H]3[C@H](N(C)C)C(O)=C(C(N)=O)C(=O)[C@@]3(O)C(O)=C1C2=O | Mycobacterium tuberculosis | microbial growth, broth dilution | H37RV | 7 days, pH 7.4 | MIC | 0.2 µg/mL (≈ 0.437 µM) |
| CC(C)(C)c1cnc(CSc2cnc(NC(=O)C3CCN(C(=O)COCCOCCSc4cccc5c4C(=O)N(C4CCC(=O)NC4=O)C5=O)CC3)s2)o1 (stereo not drawn) | HH | cell growth or viability, CCK-8 | – | 50 nM | viability | 97.9% |
| C=CC(=O)NC1CCN(c2ncc3ncnc(Nc4ccc(Oc5ccc6c(c5)ncn6C)c(C)c4)c3n2)CC1 | SH-10-TC | cell growth or viability | – | – | EC50 | 0.0743 µM |
| CN(C)c1cc(NC(=O)Cc2ccccc2)c(O)c2c1C[C@H]1C[C@H]3[C@H](N(C)C)C(O)=C(C(N)=O)C(=O)[C@@]3(O)C(O)=C1C2=O | Mycobacterium tuberculosis | microbial growth, broth dilution | H37RV | 7 days, pH 7.4 | MIC | 3.1 µg/mL (≈ 5.25 µM) |
